From PubChem
Only some compounds are listed: those with a hit (about 1.3% of all), similar ones and a draw of the others.
iPSC survival up = increases survival of single human iPS cells | hiPSC single-cell survival, ATPlite luminescence; 100% = ROCK inhibitor wells, 0% = DMSO | survival enhancement, % at 20 µM | 360,000 compounds, 0.044% hits | AID 602274; in the data active = survival enhancement above about 18%;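 note: cells exposed to compounds for 16 hours before the ATP read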
DAGLB inh = diacylglycerol lipase beta (human) inhibition; HEK293T DAGLB membrane lysate, EnzChek fluorogenic substrate; inhibition, % at 5.17 µM; 340,000 compounds, 0.059% hits; AID 504411; in the data active = inhibition above about 34%
FAS-TE inh = blocks the thioesterase domain of human fatty acid synthase; recombinant FAS-TE, OMFH fluorogenic substrate, fluorescence endpoint; P49327; AID 602261; 360,000 compounds, 0.67% hits; inhibition, % at 15 µM;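 active = compounds whose normalised, plate-corrected inhibition of enzyme fluorescence in the single-dose primary screen is 50% or more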
MT1-MMP act inh = MT1-MMP (human) activation inhibition; GFP/RFP ratio change, % at 20 µM; 360,000 compounds, 0.061% hits; AID 651647; HT1080 RFP-PRO-GFP cells, GFP/RFP ratio fluorescence, overnight; percent of plate control window, DMSO zero;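 active = GFP/RFP ratio change of at least 30% with cell ATP level not reduced by more than half and red fluorescence within 50% of control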
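system = RFP-PRO-GFP reporter HT1080 cells | dosing = 20 µM single dose, 1% DMSO | timing = overnight cell settling, then overnight compound exposure, 37 °C, 5% CO2 | read-out basis = GFP/RFP fluorescence ratio | controls = DMSO and RFP-L50D-GFP cell wells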
SKN-1 block = inhibitors of C. elegans SKN-1; C. elegans VP596 Pgst-4::GFP/RFP ratio, acrylamide-induced, 24 h; 360,000 compounds, 0.49% hits; AID 624304; inhibition, % at 21.8 µM;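 active = interference check ratio from 0.5 to 1.5 plus GFP to RFP signal ratio inhibition reaching or exceeding a fixed threshold, cut at about 30% in these data, passing the limit was not always enough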
FAS-TE inh conf = FAS thioesterase (human) inhibition, confirmation | shares compounds with FAS-TE inh | recombinant FAS-TE, OMFH fluorogenic substrate, fluorescence | inhibition, % at 15 µM | 2,300 compounds, 45% hits | AID 624325;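 active = compounds inhibiting the enzyme by at least 50% at 15 µM in any one of the replicates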
Of the large screens only hits and unclear results are named; the others gave an inactive call (follow-up assays come after a bar, where shown).

CCN(C(=O)Cn1nc(C)c([N+](=O)[O-])c1C)C1CCS(=O)(=O)C1 (centres undefined)	none
C[C@@]12C(=O)N(c3cccc(F)c3)C(=O)N1[C@H](c1ccc(F)cc1)[C@@H]1C(=O)N(C3CCCCC3)C(=O)[C@@H]12	none
CCCCNC(=O)C(NC(=O)c1ccc(-c2ccccc2)cc1)C(=O)c1ccccc1 (centres undefined)	none (no result: iPSC survival up, DAGLB inh, FAS-TE inh)
CC1CCN(S(=O)(=O)c2ccc3c(c2)c(=O)c(C(=O)NCc2cccs2)cn3C)CC1	FAS-TE inh 65 | FAS-TE inh conf inactive
COc1ccc(C2=NN(C(=O)CSc3nc(=O)n4cc(C)ccc4n3)C(c3ccc(C)cc3)C2)cc1 (centres undefined)	FAS-TE inh 69 | FAS-TE inh conf 40
COc1ccc2[nH]c(=O)c(CN(Cc3cccs3)C(=S)Nc3cccc(C)c3)cc2c1	FAS-TE inh 72 | FAS-TE inh conf inactive
CC(C)(C)C(=O)CSc1ccc(S(=O)(=O)N2CCN(Cc3ccccc3)CC2)cn1	none
Clc1ccc(-c2csc(-c3ccno3)n2)cc1	none
Cc1c(OCc2nn[nH]n2)ccc2c(-c3ccccc3)cc(=O)oc12	FAS-TE inh 76 | FAS-TE inh conf 86
O=C(NCc1ccccc1)/C(=C\c1cccc([N+](=O)[O-])c1)NC(=O)c1ccco1	FAS-TE inh 68.0 | FAS-TE inh conf 76.2
Cc1ccc(C)c(C(O)c2ncc(-c3ccc(F)cc3)[nH]2)c1 (centres undefined)	none (no result: DAGLB inh)
Cc1ccc(SC2=C(Sc3ccc(C)cc3)C(=O)c3ccccc3C2=O)cc1	FAS-TE inh 70 | FAS-TE inh conf inactive
CCCCNc1nccnc1-c1cccc(C=O)c1	none (no result: DAGLB inh)
O=C(NCCCc1ccccc1)c1cc([N+](=O)[O-])ccc1Cl	FAS-TE inh 84 | FAS-TE inh conf 90
O=C(CCN1C(=O)/C(=C/c2ccccc2Cl)SC1=S)Nc1cccnc1	FAS-TE inh 62.1 | FAS-TE inh conf inactive
Cc1ccc(-c2csc(NC(=O)c3cc([N+](=O)[O-])ccc3N3CCOCC3)n2)cc1	FAS-TE inh 71 | FAS-TE inh conf inactive
Cc1ccc(N2C(=O)C3C4CC(=O)C(c5ccccc54)C3C2=O)cc1 (centres undefined)	none
CCC(C)(C)n1nnnc1C(C(C)C)N(CCN1CCOCC1)Cc1cc2cccc(C)c2[nH]c1=O (centres undefined)	none
COc1ccc(Cl)cc1-c1cc(C(=O)NCc2cccc(Cl)c2)[nH]n1	FAS-TE inh 51 (no result: DAGLB inh) | FAS-TE inh conf 51
COc1ccccc1S(=O)(=O)N(C)C[C@@H]1OCc2cnnn2CCCC(=O)N([C@@H](C)CO)C[C@H]1C	none
CCOC(=O)C1CCN(C(=O)c2cc3cc4ccc(C)cc4nc3o2)CC1	FAS-TE inh 55 | FAS-TE inh conf 62
O=C(NCCOc1ccccc1)c1cc(C(=O)NCCOc2ccccc2)cc([N+](=O)[O-])c1	FAS-TE inh 75 | FAS-TE inh conf 77
O=C(O)CNC(=O)/C(=C/c1cccc([N+](=O)[O-])c1)NC(=O)c1ccco1	none
Cc1cccc(C)c1NC(=O)C1(C)CN(S(C)(=O)=O)CC(=O)N1CCc1c[nH]c2ccccc12 (centres undefined)	none (no result: iPSC survival up, DAGLB inh, FAS-TE inh)
Cc1ccc(S(=O)(=O)Oc2ccc(/C=C3/N=C(c4ccccc4)OC3=O)cc2)cc1	FAS-TE inh 54 | FAS-TE inh conf inactive
COC(=O)C1=C(C)NC(C)=C(C(=O)OC)C1c1ccc(OC(=O)c2oc3ccccc3c2C)c(OC)c1	FAS-TE inh 52.4 | FAS-TE inh conf inactive
Cc1cccc(NC(=O)CNC(=O)[C@H]2O[C@@H](n3ccc(=O)[nH]c3=O)[C@H](O)[C@@H]2O)c1C	none (no result: DAGLB inh)
CN(C)c1ccc(P(=O)(Nc2ccc([N+](=O)[O-])cc2)N2CCOCC2)c(NC(=O)c2cccs2)c1 (centres undefined)	FAS-TE inh 54 | FAS-TE inh conf inactive
CSc1ccc(CN2CCC(C)(Oc3cnc(Cl)c4ccccc34)C2)cc1 (centres undefined)	none (no result: DAGLB inh)
Cc1ccc2nc(-c3ccccc3)cc(C(=O)N3CCN(S(=O)(=O)c4c(C)noc4C)CC3)c2c1	FAS-TE inh 70 | FAS-TE inh conf inactive
CC(C)c1ccc(CCNC(=O)c2ccc([N+](=O)[O-])cc2)cc1	FAS-TE inh 66 | FAS-TE inh conf 73
CC(C)N1CCN(c2ccncc2S(=O)(=O)N2CCN(C)CC2)CC1	none
Cc1cc(O)c(NC(=O)c2cc([N+](=O)[O-])ccc2Cl)cc1C	none
C/C(=N\Nc1ccccn1)c1ccc(S(=O)(=O)NCc2ccco2)cc1	FAS-TE inh 53.7 | FAS-TE inh conf 40.2
O=C1OCCN1C(=O)[C@H]1[C@H](c2ccc([N+](=O)[O-])cc2)C(c2ccc(F)cc2)=NN1c1ccc(Br)cc1	FAS-TE inh 95 (no result: MT1-MMP act inh) | FAS-TE inh conf inactive
O=C(Nc1ccc(Cl)cc1)C(Cl)C(=O)c1ccccc1 (centres undefined)	FAS-TE inh 77 | FAS-TE inh conf 87
Cc1ccc(NC(=O)c2cc([N+](=O)[O-])ccc2N2CCOCC2)cc1S(=O)(=O)N(C)C	none
CC1CCN(S(=O)(=O)c2ccc3c(c2)c(=O)c(C(=O)NCc2ccco2)cn3C)CC1	FAS-TE inh 71 | FAS-TE inh conf 80
O=C1NC[C@H](CCCCN2C[C@H](Cc3ccc(O)cc3)N(Cc3ccccc3)C(=O)C2=O)N(CC2CCCCC2)C1=O	none (no result: DAGLB inh)
O=C(O)c1ccc(N/N=C/c2cc3ccccc3nc2Cl)cc1	none
Cc1ccccc1S(=O)(=O)NC(=O)C1(C)CCN1C(=O)C1(c2ccccc2)CC1 (centres undefined)	none (no result: DAGLB inh)
O=C(N/N=C/c1ccc(O)c([N+](=O)[O-])c1)C(O)(c1ccccc1)c1ccccc1	none
CCc1cccc2sc(N3CCN(C(=O)c4ccc([N+](=O)[O-])o4)CC3)nc12	FAS-TE inh 52 | FAS-TE inh conf 40
Cc1ccc(NC(=O)Nc2cccc([N+](=O)[O-])c2)cc1F	none
Cc1ccc(NC(=O)c2cc([N+](=O)[O-])ccc2N2CCCC2)cc1	FAS-TE inh 66 | FAS-TE inh conf 42
Cc1ccc(C)c(CC(=O)N2CCCCC2c2cc(C(=O)Nc3cccc(C#N)c3)no2)c1 (centres undefined)	none (no result: DAGLB inh)
CN1CCS/C1=C\C=C1/SC(=S)N(CC(=O)O)C1=O	none
CC[C@@]12C(=O)N(c3cccc(Cl)c3)C(=O)N1[C@H](c1cccc(C)c1)[C@@H]1C(=O)N(Cc3ccccc3)C(=O)[C@@H]12	none
Cc1ccc(Cn2cc(CN3CC(N(C)C)CS3(=O)=O)nn2)cc1 (centres undefined)	none (no result: DAGLB inh)
COc1cccc(CNC(=O)[C@@H]2CCCN2C(=O)[C@@H]2CCCN2)c1	none (no result: DAGLB inh)
c1ccc(SC23CCCCN(CCC2)[C@]32CO2)cc1 (some centres undefined)	none (no result: DAGLB inh)
CC12CCC(=O)N1C(C(=O)OCC(=O)Nc1ccc(C(F)(F)F)cc1)CS2 (centres undefined)	none
